From ChEMBL document CHEMBL4265950, “Discovery of furyl/thienyl β-carboline derivatives as potent and selective PDE5 inhibitors with excellent vasorelaxant effect” (Eur J Med Chem, 2018)

Columns and labels:
[1] = target: Dual specificity calcium/calmodulin-dependent 3',5'-cyclic nucleotide phosphodiesterase 1A (Homo sapiens, UniProt P54750); test: Inhibition of full length recombinant human N-terminal GST-tagged PDE1A expressed in baculovirus infected sf9 cells using FAM-cyclic-3',5-AMP as substrate after 1 hr by fluorescence polarization assay
Sequence of Dual specificity calcium/calmodulin-dependent 3',5'-cyclic nucleotide phosphodiesterase 1A (P54750 whole entry, canonical isoform): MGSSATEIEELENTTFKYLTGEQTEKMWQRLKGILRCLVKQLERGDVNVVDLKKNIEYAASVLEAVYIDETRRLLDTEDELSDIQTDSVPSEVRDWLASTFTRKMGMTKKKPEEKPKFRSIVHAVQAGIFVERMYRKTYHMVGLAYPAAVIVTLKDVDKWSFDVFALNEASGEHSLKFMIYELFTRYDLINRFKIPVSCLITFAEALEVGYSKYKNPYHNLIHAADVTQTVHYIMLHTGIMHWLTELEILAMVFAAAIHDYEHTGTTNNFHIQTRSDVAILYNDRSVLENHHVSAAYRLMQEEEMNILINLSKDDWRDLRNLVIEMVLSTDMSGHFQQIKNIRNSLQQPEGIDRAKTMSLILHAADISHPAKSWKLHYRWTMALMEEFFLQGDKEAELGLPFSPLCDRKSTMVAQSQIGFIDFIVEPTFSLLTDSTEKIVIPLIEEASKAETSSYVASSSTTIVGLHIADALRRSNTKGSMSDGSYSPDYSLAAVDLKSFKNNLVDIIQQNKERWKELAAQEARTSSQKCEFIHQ
Outline: (§1)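 Fluorescence polarization assay run at 25 °C for 60 min in 40 mM MOPS pH 7.5, 0.5 mM EDTA, 15 mM MgCl2, 0.15 mg/mL BSA, 1 mM DTT, 0.05% ProClin 200. Contained 15 ng/mL PDE isoform and 100 nM FAM-cGMP or FAM-cAMP according to isoform, with 1% DMSO final. Binding agent added for 1 h at 25 °C; read at […] nm. IC50 from normalized nonlinear dose-response fit.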

[2] = target: cGMP-dependent 3',5'-cyclic phosphodiesterase (Homo sapiens, UniProt O00408); test: Inhibition of recombinant human N-terminal FLAG-tagged PDE2A (2 to 941 residues) expressed in baculovirus infected sf9 cells using FAM-cyclic-3',5-AMP as substrate after 1 hr by fluorescence polarization assay; outline: as §1
[3] = target: cGMP-inhibited 3',5'-cyclic phosphodiesterase 3B (Homo sapiens, UniProt Q13370); test: Inhibition of recombinant human N-terminal GST-tagged PDE3B (592 to end residues) expressed in baculovirus infected sf9 cells using FAM-cyclic-3',5-AMP as substrate after 1 hr by fluorescence polarization assay; outline: as §1
Sequence of cGMP-inhibited 3',5'-cyclic phosphodiesterase 3B (Q13370 whole entry): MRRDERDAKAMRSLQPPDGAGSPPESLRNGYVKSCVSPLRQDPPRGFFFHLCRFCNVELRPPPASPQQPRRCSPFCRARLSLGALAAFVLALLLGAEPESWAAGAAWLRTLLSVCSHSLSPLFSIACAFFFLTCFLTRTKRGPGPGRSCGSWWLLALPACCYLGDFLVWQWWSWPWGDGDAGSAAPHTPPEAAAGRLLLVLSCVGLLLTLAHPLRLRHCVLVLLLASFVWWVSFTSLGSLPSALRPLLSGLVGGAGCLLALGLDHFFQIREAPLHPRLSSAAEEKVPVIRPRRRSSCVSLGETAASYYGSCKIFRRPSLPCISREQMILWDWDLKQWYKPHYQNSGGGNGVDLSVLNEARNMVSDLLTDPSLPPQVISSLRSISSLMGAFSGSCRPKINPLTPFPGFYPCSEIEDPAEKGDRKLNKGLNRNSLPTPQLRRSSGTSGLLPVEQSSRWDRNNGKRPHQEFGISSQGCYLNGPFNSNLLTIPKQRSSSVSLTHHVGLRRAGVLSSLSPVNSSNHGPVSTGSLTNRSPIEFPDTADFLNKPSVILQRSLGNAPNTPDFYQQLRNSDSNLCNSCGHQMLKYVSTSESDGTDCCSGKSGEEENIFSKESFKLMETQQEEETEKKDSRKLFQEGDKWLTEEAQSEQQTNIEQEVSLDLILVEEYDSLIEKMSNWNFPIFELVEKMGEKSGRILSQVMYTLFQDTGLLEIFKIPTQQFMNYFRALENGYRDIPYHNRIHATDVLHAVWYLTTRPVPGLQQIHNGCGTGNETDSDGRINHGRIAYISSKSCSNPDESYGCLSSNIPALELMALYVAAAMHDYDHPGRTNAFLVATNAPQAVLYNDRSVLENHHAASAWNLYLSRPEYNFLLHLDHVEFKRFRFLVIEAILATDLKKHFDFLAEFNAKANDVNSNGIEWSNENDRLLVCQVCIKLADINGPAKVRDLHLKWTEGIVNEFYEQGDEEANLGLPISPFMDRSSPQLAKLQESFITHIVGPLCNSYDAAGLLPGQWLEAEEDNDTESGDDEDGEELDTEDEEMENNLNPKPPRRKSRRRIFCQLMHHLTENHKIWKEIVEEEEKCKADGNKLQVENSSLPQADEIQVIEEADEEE

[4] = target: High affinity 3',5'-cyclic-AMP phosphodiesterase 7A (Homo sapiens, UniProt Q13946); test: Inhibition of recombinant human N-terminal GST-tagged PDE7A (122 to end residues) expressed in baculovirus infected sf9 cells using FAM-cyclic-3',5-AMP as substrate after 1 hr by fluorescence polarization assay; outline: as §1
[5] = target: High affinity cAMP-specific and IBMX-insensitive 3',5'-cyclic phosphodiesterase 8A (Homo sapiens, UniProt O60658); test: Inhibition of full length recombinant human N-terminal GST-tagged PDE8A1 expressed in baculovirus infected sf9 cells using FAM-cyclic-3',5-AMP as substrate after 1 hr by fluorescence polarization assay; outline: as §1
Sequence of High affinity cAMP-specific and IBMX-insensitive 3',5'-cyclic phosphodiesterase 8A (O60658 whole entry): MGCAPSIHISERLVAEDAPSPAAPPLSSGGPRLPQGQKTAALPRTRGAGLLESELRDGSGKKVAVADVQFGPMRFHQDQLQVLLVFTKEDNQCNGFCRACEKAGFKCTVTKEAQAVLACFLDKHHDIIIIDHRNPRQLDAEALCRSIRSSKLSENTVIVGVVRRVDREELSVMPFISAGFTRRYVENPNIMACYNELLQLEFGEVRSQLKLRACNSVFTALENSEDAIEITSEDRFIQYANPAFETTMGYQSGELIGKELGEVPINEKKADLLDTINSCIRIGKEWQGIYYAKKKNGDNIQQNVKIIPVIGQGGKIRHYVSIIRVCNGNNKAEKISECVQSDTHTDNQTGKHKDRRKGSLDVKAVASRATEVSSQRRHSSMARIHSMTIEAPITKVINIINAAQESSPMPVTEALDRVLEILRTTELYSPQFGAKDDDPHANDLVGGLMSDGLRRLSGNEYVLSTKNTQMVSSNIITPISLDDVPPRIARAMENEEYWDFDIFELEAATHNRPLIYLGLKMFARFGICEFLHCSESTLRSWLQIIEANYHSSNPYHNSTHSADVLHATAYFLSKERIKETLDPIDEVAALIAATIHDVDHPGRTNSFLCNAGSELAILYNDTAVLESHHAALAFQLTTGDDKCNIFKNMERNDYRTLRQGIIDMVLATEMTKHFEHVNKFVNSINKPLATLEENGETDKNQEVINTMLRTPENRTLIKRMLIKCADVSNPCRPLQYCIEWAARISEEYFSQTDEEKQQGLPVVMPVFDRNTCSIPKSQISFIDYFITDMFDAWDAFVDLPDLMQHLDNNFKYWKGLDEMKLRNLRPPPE

[6] = target: High affinity cGMP-specific 3',5'-cyclic phosphodiesterase 9A (Homo sapiens, UniProt O76083); test: Inhibition of full length recombinant human N-terminal GST-tagged PDE9A2 expressed in baculovirus infected sf9 cells using […] as substrate after 1 hr by fluorescence polarization assay; outline: as §1
Sequence of High affinity cGMP-specific 3',5'-cyclic phosphodiesterase 9A (O76083 whole entry, the tested form may be a part): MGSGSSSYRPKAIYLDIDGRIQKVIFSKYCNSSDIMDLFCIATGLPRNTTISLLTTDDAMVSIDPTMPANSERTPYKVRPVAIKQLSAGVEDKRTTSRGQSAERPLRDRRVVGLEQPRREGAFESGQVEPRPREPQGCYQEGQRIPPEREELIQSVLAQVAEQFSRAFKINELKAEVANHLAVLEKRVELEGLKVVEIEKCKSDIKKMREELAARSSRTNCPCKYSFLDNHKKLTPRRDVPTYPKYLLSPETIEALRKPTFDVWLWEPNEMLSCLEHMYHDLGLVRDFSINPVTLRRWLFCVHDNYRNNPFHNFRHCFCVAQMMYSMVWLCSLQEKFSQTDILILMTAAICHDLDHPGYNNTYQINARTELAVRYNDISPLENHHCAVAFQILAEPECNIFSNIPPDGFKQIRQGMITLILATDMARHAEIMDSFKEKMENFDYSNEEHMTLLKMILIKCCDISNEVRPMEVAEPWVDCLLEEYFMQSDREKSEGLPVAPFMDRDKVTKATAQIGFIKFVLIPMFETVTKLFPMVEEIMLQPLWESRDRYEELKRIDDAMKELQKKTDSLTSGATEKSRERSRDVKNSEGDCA

[7] = target: cAMP and cAMP-inhibited cGMP 3',5'-cyclic phosphodiesterase 10A (Homo sapiens, UniProt Q9Y233); test: Inhibition of recombinant human N-terminal GST-tagged PDE10A1 (2 to 789 residues) expressed in baculovirus infected sf9 cells using FAM-cyclic-3',5-AMP as substrate after 1 hr by fluorescence polarization assay; outline: as §1
[8] = target: cGMP-specific 3',5'-cyclic phosphodiesterase (Rattus norvegicus, UniProt O54735); test: (§2) Inhibition of PDE5 in Wistar rat mesentric arteries assessed as inhibition of phenylephrine-induced contraction by measuring increase in acetylcholine-induced vasorelaxation by pressure myographic method
Outline: (§3)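 Third-order rat mesenteric arteries (110–150 µm), 3–4 mm unbranched segments, cannulated in PSS (pH 7.4, 95% O2/5% CO2). Equilibrated 35 min while pressure was stepped 10→60 mmHg. Checked with 120 mM KCl and acetylcholine, then constricted with 20 µM phenylephrine (norepinephrine in text) and given compounds cumulatively. Ca²⁺-free PSS set maximal dilation. Outer diameter recorded as % relaxation; EC50 from normalized nonlinear fit.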

[9] = target: T1, cGMP-specific 3',5'-cyclic phosphodiesterase (Homo sapiens, UniProt O76074); test: Inhibition of full length recombinant human N-terminal GST-tagged PDE5A1 expressed in baculovirus infected sf9 cells using FAM-cyclic-3',5-GMP as substrate after 1 hr by fluorescence polarization assay
[10] = target: T1, cGMP-specific 3',5'-cyclic phosphodiesterase; test: Inhibition of full length recombinant human N-terminal GST-tagged PDE5A1 expressed in baculovirus infected sf9 cells at 100 nM using FAM-cyclic-3',5-GMP as substrate after 1 hr by fluorescence polarization assay relative to control
Outline: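 Single-point test at 100 nM, reported as percent inhibition. Human PDE5 at 15 ng/mL with 100 nM FAM-cGMP in MOPS pH 7.5 buffer (MgCl2, EDTA, BSA, DTT), 1% DMSO final, 60 min at 25 °C. Binding agent added for 1 h, then fluorescence polarization read at […] nm.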

[11] = target: 3',5'-cyclic-AMP phosphodiesterase 4A (Homo sapiens, UniProt P27815); test: Inhibition of full length recombinant human N-terminal GST-tagged PDE4A1A expressed in baculovirus infected sf9 cells using FAM-cyclic-3',5-AMP as substrate after 1 hr by fluorescence polarization assay
Sequence of 3',5'-cyclic-AMP phosphodiesterase 4A (P27815 whole entry): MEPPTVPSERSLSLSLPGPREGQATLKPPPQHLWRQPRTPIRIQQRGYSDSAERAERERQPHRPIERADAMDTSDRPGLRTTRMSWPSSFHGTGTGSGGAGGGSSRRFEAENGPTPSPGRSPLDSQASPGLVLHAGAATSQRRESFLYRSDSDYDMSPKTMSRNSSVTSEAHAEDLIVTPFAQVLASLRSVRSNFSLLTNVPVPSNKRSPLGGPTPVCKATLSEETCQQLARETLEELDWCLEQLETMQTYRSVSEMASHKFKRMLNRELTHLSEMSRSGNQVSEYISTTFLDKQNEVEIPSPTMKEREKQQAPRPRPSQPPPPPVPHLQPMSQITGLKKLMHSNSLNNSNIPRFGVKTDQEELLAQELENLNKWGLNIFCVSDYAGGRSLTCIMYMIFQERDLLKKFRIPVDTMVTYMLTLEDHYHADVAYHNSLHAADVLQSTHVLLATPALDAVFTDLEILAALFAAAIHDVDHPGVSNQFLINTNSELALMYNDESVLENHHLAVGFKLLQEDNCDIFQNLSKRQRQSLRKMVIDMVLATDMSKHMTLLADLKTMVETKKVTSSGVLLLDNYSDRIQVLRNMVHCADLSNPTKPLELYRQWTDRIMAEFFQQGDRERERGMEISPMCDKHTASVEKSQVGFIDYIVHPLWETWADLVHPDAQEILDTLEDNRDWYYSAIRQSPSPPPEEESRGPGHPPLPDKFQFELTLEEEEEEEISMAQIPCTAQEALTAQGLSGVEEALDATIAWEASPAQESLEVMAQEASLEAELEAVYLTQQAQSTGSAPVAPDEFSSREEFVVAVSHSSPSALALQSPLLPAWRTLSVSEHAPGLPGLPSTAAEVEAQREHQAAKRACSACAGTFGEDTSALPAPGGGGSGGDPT

[12] = target: Cone cGMP-specific 3',5'-cyclic phosphodiesterase subunit alpha' (Homo sapiens, UniProt P51160); test: Inhibition of full length recombinant human N-terminal GST-tagged PDE6C expressed in baculovirus infected sf9 cells using […] as substrate after 1 hr by fluorescence polarization assay
[13] = species on record: Homo sapiens; test: Selectivity index, ratio of IC50 for inhibition of full length recombinant human N-terminal GST-tagged PDE6C expressed in baculovirus infected sf9 cells to IC50 for inhibition of full length recombinant human N-terminal GST-tagged PDE5A1 expressed in baculovirus infected sf9 cells
[14] = target: Dual 3',5'-cyclic-AMP and -GMP phosphodiesterase 11A (Homo sapiens, UniProt Q9HCR9); test: Inhibition of full length recombinant human N-terminal GST-tagged PDE11A4 expressed in baculovirus infected sf9 cells using FAM-cyclic-3',5-AMP as substrate after 1 hr by fluorescence polarization assay
Sequence of Dual 3',5'-cyclic-AMP and -GMP phosphodiesterase 11A (Q9HCR9 whole entry): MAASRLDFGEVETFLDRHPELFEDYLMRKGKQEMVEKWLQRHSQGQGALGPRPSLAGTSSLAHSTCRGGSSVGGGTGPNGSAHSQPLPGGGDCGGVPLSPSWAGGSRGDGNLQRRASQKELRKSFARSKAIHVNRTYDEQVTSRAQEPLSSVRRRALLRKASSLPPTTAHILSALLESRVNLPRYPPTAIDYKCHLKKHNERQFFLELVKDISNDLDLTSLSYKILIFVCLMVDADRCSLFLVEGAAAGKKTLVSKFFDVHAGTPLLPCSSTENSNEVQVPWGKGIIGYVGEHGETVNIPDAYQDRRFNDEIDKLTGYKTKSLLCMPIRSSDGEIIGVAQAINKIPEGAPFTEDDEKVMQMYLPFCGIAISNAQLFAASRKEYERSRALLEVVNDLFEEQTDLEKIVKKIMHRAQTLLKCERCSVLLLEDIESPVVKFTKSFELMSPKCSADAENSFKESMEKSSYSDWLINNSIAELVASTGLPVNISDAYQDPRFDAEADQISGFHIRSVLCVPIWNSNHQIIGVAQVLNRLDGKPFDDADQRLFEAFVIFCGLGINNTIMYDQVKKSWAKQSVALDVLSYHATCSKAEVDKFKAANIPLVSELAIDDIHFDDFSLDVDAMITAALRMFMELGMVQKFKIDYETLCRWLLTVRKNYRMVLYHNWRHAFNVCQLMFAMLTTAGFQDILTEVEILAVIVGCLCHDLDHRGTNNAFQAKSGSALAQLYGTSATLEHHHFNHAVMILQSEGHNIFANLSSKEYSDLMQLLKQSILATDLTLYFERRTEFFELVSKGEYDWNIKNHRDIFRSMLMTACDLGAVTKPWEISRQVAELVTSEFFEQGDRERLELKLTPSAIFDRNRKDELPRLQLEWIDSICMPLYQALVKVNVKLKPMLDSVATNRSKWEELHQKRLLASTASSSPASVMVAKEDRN

[15] = species on record: Homo sapiens; test: Selectivity index, ratio of IC50 for inhibition of full length recombinant human N-terminal GST-tagged PDE11A4 expressed in baculovirus infected sf9 cells to IC50 for inhibition of full length recombinant human N-terminal GST-tagged PDE5A1 expressed in baculovirus infected sf9 cells
[16] = species on record: Homo sapiens; test: Selectivity index, ratio of IC50 for inhibition of recombinant human N-terminal GST-tagged PDE7A (122 to end residues) expressed in baculovirus infected sf9 cells to IC50 for inhibition of full length recombinant human N-terminal GST-tagged PDE5A1 expressed in baculovirus infected sf9 cells
[17] = species on record: Homo sapiens; test: Selectivity index, ratio of IC50 for inhibition of full length recombinant human N-terminal GST-tagged PDE8A1 expressed in baculovirus infected sf9 cells to IC50 for inhibition of full length recombinant human N-terminal GST-tagged PDE5A1 expressed in baculovirus infected sf9 cells
[18] = species on record: Homo sapiens; test: Selectivity index, ratio of IC50 for inhibition of full length recombinant human N-terminal GST-tagged PDE9A2 expressed in baculovirus infected sf9 cells to IC50 for inhibition of full length recombinant human N-terminal GST-tagged PDE5A1 expressed in baculovirus infected sf9 cells
[19] = species on record: Homo sapiens; test: Selectivity index, ratio of IC50 for inhibition of recombinant human N-terminal GST-tagged PDE10A1 (2 to 789 residues) expressed in baculovirus infected sf9 cells to IC50 for inhibition of full length recombinant human N-terminal GST-tagged PDE5A1 expressed in baculovirus infected sf9 cells
[20] = Stability of the compound in PDE5 enzyme assay condition at 100 uM by HPLC analysis; format: ADME
[21] = target: cGMP-specific 3',5'-cyclic phosphodiesterase (Rattus norvegicus) (UniProt O54735); test: as §2; outline: as §3
[22] = target: T1, cGMP-specific 3',5'-cyclic phosphodiesterase; test: Inhibition of PDE5 (unknown origin)
[23] = species on record: Homo sapiens; test: Selectivity ratio of Ki for PDE6 (unknown origin) to Ki for PDE5 (unknown origin)
[24] = species on record: Homo sapiens; test: Selectivity ratio of IC50 for PDE6 (unknown origin) to IC50 for PDE5 (unknown origin)

Compound: CN1CC(=O)N2[C@H](c3ccc4c(c3)OCO4)c3[nH]c4ccccc4c3C[C@@H]2C1=O
- IC50 [1]: > 10000 nM
- IC50 [2]: > 10000 nM
- IC50 [3]: > 10000 nM
- IC50 [4]: > 10000 nM
- IC50 [5]: > 10000 nM
- IC50 [6]: > 10000 nM
- IC50 [7]: > 10000 nM
- EC50 [8]: 78 nM

Compound: CCc1ccc([C@@H]2c3[nH]c4ccccc4c3C[C@@H]3C(=O)N(C)CC(=O)N23)s1
- IC50 [9]: 3.87 nM
- inhibition [10]: 97.8%
- IC50 [1]: > 20000 nM
- IC50 [2]: > 20000 nM
- IC50 [3]: > 20000 nM
- IC50 [11]: > 10000 nM
- IC50 [12]: > 1000 nM
- Ratio IC50 [13]: > 258
- IC50 [14]: 272 nM
- IC50 [4]: > 4000 nM
- IC50 [5]: > 4000 nM
- IC50 [6]: > 4000 nM
- IC50 [7]: > 4000 nM
- Ratio IC50 [15]: 70
- Ratio IC50 [16]: > 1000
- Ratio IC50 [17]: > 1000
- Ratio IC50 [18]: > 1000
- Ratio IC50 [19]: > 1000
- Stability [20]: Stable
- percent relaxation [21]: Dose-dependent effect
- EC50 [8]: 30 nM

Compound: CCc1ccc([C@@H]2c3[nH]c4ccccc4c3C[C@H]3C(=O)N(CC)C(=O)N23)o1
- IC50 [9]: 2.92 nM
- inhibition [10]: 99.5%
- IC50 [1]: > 20000 nM
- IC50 [2]: > 20000 nM
- IC50 [3]: > 20000 nM
- IC50 [11]: > 10000 nM
- IC50 [12]: 127 nM
- Ratio IC50 [13]: 43
- IC50 [14]: > 1000 nM
- IC50 [4]: > 3000 nM
- IC50 [5]: > 3000 nM
- IC50 [6]: > 3000 nM
- IC50 [7]: > 3000 nM
- Ratio IC50 [15]: > 342
- Ratio IC50 [16]: > 1000
- Ratio IC50 [17]: > 1000
- Ratio IC50 [18]: > 1000
- Ratio IC50 [19]: > 1000
- Stability [20]: Stable
- percent relaxation [21]: Dose-dependent effect
- EC50 [8]: 63 nM

Compound: CN1CCN(C(=O)c2ccc(-c3ccc(C(=O)N4CCc5c([nH]c6ccccc56)C4c4ccc5c(c4)OCO5)o3)cc2)CC1 (racemic)
- Ki [22]: 8 nM
- Ratio Ki [23]: 187

Compound: CCc1ccc(C2c3[nH]c4ccccc4c(=O)c3CN2c2ncc(-c3ccccn3)cn2)o1 (centres undefined)
- IC50 [22]: 0.53 nM
- Ratio IC50 [24]: 4

Compound: COc1ccc(CNc2nc(N3CCC[C@H]3CO)ncc2C(=O)NCc2ncccn2)cc1Cl
- Ratio Ki [23]: 1000

Compound: CCc1ccc(C2c3[nH]c4ccccc4c(=O)c3CN2c2ncc(-c3ccccn3)cn2)s1 (centres undefined)
- Ratio IC50 [24]: 8

Compound: CCc1ccc([C@@H]2c3[nH]c4ccccc4c3C[C@@H]3C(=O)N(C)CC(=O)N23)o1
- IC50 [9]: 12.7 nM
- inhibition [10]: 98.4%
- IC50 [1]: > 20000 nM
- IC50 [2]: > 20000 nM
- IC50 [3]: > 20000 nM
- IC50 [11]: > 10000 nM
- IC50 [12]: > 1000 nM
- Ratio IC50 [13]: > 79
- IC50 [14]: 119 nM
- Ratio IC50 [15]: 9
- Stability [20]: Stable
- percent relaxation [21]: Dose-dependent effect
- EC50 [8]: 725 nM
